Measured values from different studies.
Lines come from different studies, so protocols differ.
Target: Serine/threonine-protein kinase PLK2 (PLK2, Homo sapiens, UniProt Q9NYY3)

SMILES	observed	mode	technique	concentration	endpoint	result
CCCCN(CCCC)C(=O)CN1C[C@H](c2cc(OC)c3c(c2)OCO3)[C@@H](C(=O)O)[C@@H]1CC(C)(C)CCC	cell-free assay		competition with immobilised ligand	1 µM	remaining binding	67.1%
CC/C(=N\NC(=O)NCc1cccc(O)c1)c1ccc(O)c(C)c1O	enzyme activity	inhibitor		0.1 µM	inhibition	1.3%
CNC(=O)Nc1ccc2c(c1)[C@@]1(CC2)OC(=O)N(CC(=O)N(Cc2ccc(F)cc2)[C@@H](C)C(F)(F)F)C1=O	cell-free assay		competition with immobilised ligand	1 µM	remaining binding	92%
O=C1NC(=O)c2cc(Nc3ccc(F)cc3)c(Nc3ccc(F)cc3)cc21	cell-free assay			0.5 µM	remaining signal	99.6%
CC(C)(C)c1nc(-c2cccc(NS(=O)(=O)c3c(F)cccc3F)c2F)c(-c2ccnc(N)n2)s1	enzyme activity	inhibitor	radiometric	1 µM	remaining activity	94%
COc1cc(-c2cn(C3CCc4ccccc4N(CC(F)(F)F)C3=O)nn2)ccc1-n1ccc(C)n1 (stereo not drawn)	cell-free assay		competition with immobilised ligand	1 µM	remaining binding	100%
O=C(Nc1cnn(-c2csc(C(=O)NC3COC3)c2)c1)Nc1ccccc1Cl	enzyme activity	inhibitor		5 µM	remaining activity	86%
CO[C@@H](C)c1c(Nc2ccc([C@H](N(C)C(=O)C3CCS(=O)(=O)CC3)C(F)(F)F)cc2)cnc2cc(Cl)nn12	cell-free assay		competition with immobilised ligand	1 µM	remaining binding	100%
CCOc1cc(-c2nncn2C)ccc1Nc1ncc2cc(C)nc(NCC(C)(C)C)c2n1	enzyme activity	inhibitor	FRET	1 µM	inhibition	< 15%
COc1cc(-c2cc(-c3ccc(N4CCNCC4)cc3)cnc2C)cc(OC)c1OC	enzyme activity	inhibitor		0.1 µM	inhibition	7%
N#CCCc1ccc2c(c1)-c1[nH]c3ccc([N+](=O)[O-])cc3c1CC(=O)N2	cell-free assay			0.5 µM	remaining signal	99%
CCN(CC)CCNC(=O)c1c(C)[nH]c(/C=C2\C(=O)Nc3ccc(F)cc32)c1C	enzyme activity	inhibitor		10 µM	inhibition	6%
COc1cc(-c2cn(C3CCc4c(F)cccc4N(CC(F)(F)F)C3=O)nn2)ccc1-n1cnc(C)c1 (stereo not drawn)	cell-free assay		competition with immobilised ligand	1 µM	remaining binding	100%
Cc1cnc(NC2CCOCC2)nc1-n1cnc(C(=O)NC(CN)c2cc(F)cc(Cl)c2)c1 (stereo not drawn)	enzyme activity	inhibitor	radiometric	1 µM	remaining activity	69%
Cc1cc(NC(=O)c2cccc3cc(-c4cccc5[nH]nc(N)c45)ccc23)ccc1F	enzyme activity	inhibitor		0.1 µM	activity vs control	91%
Cc1ccc(Nc2nccc(N(C)c3ccc4c(C)n(C)nc4c3)n2)cc1S(N)(=O)=O	enzyme activity	inhibitor		0.3 µM	inhibition	-15%
COc1cc2ncnc(Nc3ccc(Oc4ccccc4)c(C)c3C)c2cc1OC	enzyme activity	inhibitor		1 µM	inhibition	1%
C[S+]([O-])c1ccc(-c2nc(-c3ccncc3)c(-c3ccc(F)cc3)[nH]2)cc1 (stereo not drawn)	cell-free assay			0.5 µM	remaining signal	95.6%
CN(C)c1nccc(-c2cnc3ncccn23)n1	binding			1 µM	remaining binding	66%
CNC(=O)c1cc(Oc2ccc(NC(=O)Nc3ccc(Cl)c(C(F)(F)F)c3)cc2)ccn1	enzyme activity	inhibitor		0.3 µM	inhibition	-1%
CO[C@H]1CC[C@H](CNc2ccc(S(=O)(=O)NC(=O)c3ccc(N4CCN(CC5=C(c6ccc(Cl)cc6)CC(C)(C)CC5)CC4)cc3Oc3cnc4[nH]ccc4c3)cc2[N+](=O)[O-])CC1	cell-free assay		competition with immobilised ligand	1 µM	remaining binding	100%
Cc1sc(C(=O)NC2COC2)cc1-n1cc(NC(=O)Nc2c(F)cccc2Cl)cn1	enzyme activity	inhibitor		10 µM	remaining activity	95.2%
O=C(O)c1cc(-c2ccc(C3CCNCC3)cc2)c2ccc(-c3ccc(C(F)(F)F)cc3)cc2c1	cell-free assay		competition with immobilised ligand	1 µM	remaining binding	100%
O=C1Nc2ccc(Cl)cc2C1=Cc1cc(Cl)c(O)c(Cl)c1	cell-free assay			0.5 µM	remaining signal	95.4%
